Assay results reported in ChEMBL document CHEMBL1154855 (Eur J Med Chem, 2010).
In brackets after ≈: the same amount, converted by molar mass.

Tests used:
[1] = system: Influenza A virus; test: Antiviral activity against Influenza A virus H1N1 infected in MDCK cells assessed as protection from virus-induced cytopathogenicity after 6 to 7 days by MTT assay; format: functional, organism-based
[2] = system: MDCK; test: Cytotoxicity against Influenza B virus infected MDCK cells by trypan blue exclusion method; format: cell-based, Canis lupus familiaris; conditions: dog
[3] = system: HeLa; test: Cytotoxicity against VSV infected human HeLa cells by trypan blue exclusion method; format: cell-based; conditions: hela
How it was run: (§1)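 Uninfected confluent cultures were run in parallel with the infected cultures. Medium was replaced by 1 ml maintenance medium with serial compound concentrations; cell controls received no compound. Cultures were incubated at 37 °C. After 2 and 7 days, compound was withdrawn and viability was determined by trypan blue exclusion.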

[4] = Cytotoxicity against Feline herpesvirus infected cat CRFK cells by trypan blue exclusion method; format: cell-based, Felis catus; conditions: crfk; how it was run: as §1
[5] = system: Mammalian orthoreovirus 1; test: Antiviral activity against Reovirus 1 infected in african green monkey Vero cells assessed as protection from virus-induced cytopathogenicity after 6 to 7 days by MTT assay; format: functional, organism-based; conditions: Mammalian orthoreovirus 1, Vero
[6] = system: Vesicular stomatitis virus; test: Antiviral activity against VSV infected in HEL cells assessed as protection from virus-induced cytopathogenicity after 1 to 2 days by MTT assay; format: functional, organism-based
[7] = system: Coxsackievirus B4; test: Antiviral activity against Human coxsackievirus B4 infected in human HeLa cells assessed as protection from virus-induced cytopathogenicity after 2 days by MTT assay; format: functional, organism-based; conditions: Enterovirus B, 48 h
[8] = system: Coxsackievirus B4; test: Antiviral activity against Human coxsackievirus B4 infected in african green monkey Vero cells assessed as protection from virus-induced cytopathogenicity after 2 days by MTT assay; format: functional, organism-based; conditions: Enterovirus B, 48 h
[9] = system: HeLa; test: Cytotoxicity against Human coxsackievirus B4 infected human HeLa cells by trypan blue exclusion method; format: cell-based; conditions: hela; how it was run: as §1
[10] = system: Vesicular stomatitis virus; test: Antiviral activity against VSV infected in human HeLa cells assessed as protection from virus-induced cytopathogenicity after 1 to 2 days by MTT assay; format: functional, organism-based
[11] = system: Sindbis virus; test: Antiviral activity against Sindbis virus infected in african green monkey Vero cells assessed as protection from virus-induced cytopathogenicity after 2 to 3 days by MTT assay; format: functional, organism-based
[12] = Cytotoxicity against Feline coronavirus infected cat CRFK cells by trypan blue exclusion method; format: cell-based, Felis catus; conditions: crfk; how it was run: as §1
[13] = system: Vero; test: Cytotoxicity against Reovirus 1 infected african green monkey Vero cells by trypan blue exclusion method; format: cell-based; conditions: chlorocebus sabaeus, vero; how it was run: as §1
[14] = system: Human immunodeficiency virus 2; test: Antiviral activity against HIV2 ROD infected in human MT4 cells assessed as protection from virus-induced cytopathogenicity after 5 days by MTT assay; format: functional, organism-based; conditions: Human immunodeficiency virus 2, ISOLATE ROD, MT4, 120 h
How it was run: (§2)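 MT-4 cells at 3 × 10^4 per well were infected with HIV (IIIB or ROD) at 50% cell culture infective doses. Graded compound concentrations were added immediately after infection. Plates were incubated for 5 days at 37 °C and viable cells were counted by MTT.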

[15] = system: Vero; test: Cytotoxicity against PIV 3 infected african green monkey Vero cells by trypan blue exclusion method; format: cell-based; conditions: chlorocebus sabaeus, vero; how it was run: as §1
[16] = Cytotoxicity against HIV2 ROD infected human MT4 cells by MTT assay; format: cell-based; conditions: MT4 cells infected with HIV-2 ROD
How it was run: (§3)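 MT-4 cells (3 × 10^4 per well) were cultured in microdilution trays with various concentrations of compound, then incubated 5 days at 37 °C, and viable cell number was read by MTT.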

[17] = system: MDCK; test: Cytotoxicity against Influenza A virus subtype H1N1 infected MDCK cells by trypan blue exclusion method; format: cell-based, Canis lupus familiaris; conditions: dog
[18] = system: HEL; test: Cytotoxicity against VSV infected HEL cells by trypan blue exclusion method; format: cell-based; conditions: human, hel; how it was run: as §1
[19] = system: Human alphaherpesvirus 1; test: Antiviral activity against Herpes simplex virus 1 KOS infected in HEL cells assessed as protection from virus-induced cytopathogenicity after 2 to 3 days by MTT assay; format: functional, organism-based; conditions: Human alphaherpesvirus 1, KOS
[20] = system: Human immunodeficiency virus 1; test: Antiviral activity against HIV1 3B-infected in human MT4 cells assessed as protection from virus-induced cytopathogenicity after 5 days by MTT assay; format: functional, organism-based; conditions: Human immunodeficiency virus 1, 3B, MT4, 120 h; how it was run: as §2
[21] = system: Human respirovirus 3; test: Antiviral activity against PIV 3 infected in african green monkey Vero cells assessed as protection from virus-induced cytopathogenicity after 6 to 7 days by MTT assay; format: functional, organism-based; conditions: Human respirovirus 3, Vero
[22] = Cytotoxicity against HIV1 3B-infected human MT4 cells by MTT assay; format: cell-based; conditions: MT4 cells infected with HIV-1 3B; how it was run: as §3
[23] = system: HEL; test: Cytotoxicity against Vaccinia virus infected HEL cells by trypan blue exclusion method; format: cell-based; conditions: human, hel; how it was run: as §1
[24] = system: Vero; test: Cytotoxicity against Sindbis virus infected african green monkey Vero cells by trypan blue exclusion method; format: cell-based; conditions: chlorocebus sabaeus, vero; how it was run: as §1
[25] = system: Vero; test: Cytotoxicity against Human coxsackievirus B4 infected african green monkey Vero cells by trypan blue exclusion method; format: cell-based; conditions: chlorocebus sabaeus, vero; how it was run: as §1
[26] = system: MDCK; test: Cytotoxicity against Influenza A virus subtype H3N2 infected MDCK cells by trypan blue exclusion method; format: cell-based, Canis lupus familiaris; conditions: dog
[27] = system: HEL; test: Cytotoxicity against Herpes simplex virus 2 G infected HEL cells by trypan blue exclusion method; format: cell-based; conditions: human, hel; how it was run: as §1
[28] = system: Influenza B virus; test: Antiviral activity against Influenza B virus infected in MDCK cells assessed as protection from virus-induced cytopathogenicity after 6 to 7 days by MTT assay; format: functional, organism-based
[29] = system: Proteus mirabilis; test: Antibacterial activity against Proteus mirabilis after 24 hrs by broth microdilution method; format: functional; conditions: Proteus mirabilis, 24 h; read-out: MIC
How it was run: (§4)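 Clinical isolates. Each dilution received 100 μl of 0.5 McFarland fresh culture. Solvent (DMSO), growth and standard controls were included. Tubes were incubated at 37 °C for 24 h. MIC is the highest dilution showing no turbidity. Tests were run in triplicate, with at least two repetitions.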

[30] = system: Felid alphaherpesvirus 1; test: Antiviral activity against Feline herpesvirus infected in cat CRFK cells assessed as protection from virus-induced cytopathogenicity by MTT assay; format: functional, organism-based; conditions: Felid alphaherpesvirus 1, CRFK
[31] = system: Human alphaherpesvirus 2; test: Antiviral activity against Herpes simplex virus 2 G infected in HEL cells assessed as protection from virus-induced cytopathogenicity after 2 to 3 days by MTT assay; format: functional, organism-based; conditions: Human alphaherpesvirus 2, strain G
[32] = system: HEL; test: Cytotoxicity against Herpes simplex virus 1 KOS infected HEL cells by trypan blue exclusion method; format: cell-based; conditions: human, hel; how it was run: as §1
[33] = system: Punta Toro virus; test: Antiviral activity against Punta Toro virus infected in african green monkey Vero cells assessed as protection from virus-induced cytopathogenicity by MTT assay; format: functional, organism-based
[34] = system: HeLa; test: Cytotoxicity against Respiratory syncytial virus infected human HeLa cells by trypan blue exclusion method; format: cell-based; conditions: hela; how it was run: as §1
[35] = system: Influenza A virus; test: Antiviral activity against Influenza A virus H3N2 infected in MDCK cells assessed as protection from virus-induced cytopathogenicity after 6 to 7 days by MTT assay; format: functional, organism-based
[36] = system: Feline coronavirus; test: Antiviral activity against Feline coronavirus infected in cat CRFK cells assessed as protection from virus-induced cytopathogenicity by MTT assay; format: functional, organism-based; conditions: Alphacoronavirus 1, CRFK
[37] = system: HEL; test: Cytotoxicity against acyclovir-sensitive Herpes simplex virus 1 KOS infected HEL cells by trypan blue exclusion method; format: cell-based; conditions: human; how it was run: as §1
[38] = system: Respiratory syncytial virus; test: Antiviral activity against Respiratory syncytial virus infected in human HeLa cells assessed as protection from virus-induced cytopathogenicity after 4 days by MTT assay; format: functional, organism-based; conditions: 96 h
[39] = system: Human alphaherpesvirus 1; test: Antiviral activity against acyclovir-sensitive Herpes simplex virus 1 KOS infected in HEL cells assessed as protection from virus-induced cytopathogenicity after 2 to 3 days by MTT assay; format: functional, organism-based; conditions: Human alphaherpesvirus 1, KOS
[40] = system: Streptococcus viridans; test: Antibacterial activity against Streptococcus viridans after 24 hrs by broth microdilution method; format: functional; conditions: Streptococcus viridans, 24 h; read-out: MIC; how it was run: as §4
[41] = system: Escherichia coli; test: Antibacterial activity against Escherichia coli after 24 hrs by broth microdilution method; format: functional; conditions: Escherichia coli, 24 h; read-out: MIC; how it was run: as §4
[42] = system: Klebsiella pneumoniae; test: Antibacterial activity against Klebsiella pneumoniae after 24 hrs by broth microdilution method; format: functional; conditions: Klebsiella pneumoniae, 24 h; read-out: MIC; how it was run: as §4

Row | Structure (SMILES) | EC50 [1] | EC50 [5] | EC50 [6] | EC50 [10] | EC50 [11] | IC50 [14] | CC50 [16] | CC50 [18] | IC50 [20] | EC50 [21] | CC50 [22] | CC50 [23] | CC50 [27] | EC50 [28] | EC50 [31] | CC50 [32] | EC50 [33] | EC50 [35] | EC50 [36] | CC50 [37] | other results
1 | COc1cc(/C=C/C(=O)C(CCOC(=O)CCC(NC(=O)c2ccc(NCc3cnc4nc(N)[nH]c(=O)c4n3)cc2)C(=O)O)C(=O)/C=C/c2ccc(O)c(OC)c2)ccc1O (stereo not given) | > 11 nM | > 11 nM | > 11 nM | > 11 nM | > 11 nM | 65 nM | > 65 nM | > 11 nM | 63 nM | > 11 nM | > 63 nM | > 11 nM | > 11 nM | > 11 nM | > 11 nM | > 11 nM | > 11 nM | > 11 nM | > 11 nM | > 11 nM | CC50 [2]: > 11 nM; CC50 [3]: > 11 nM; CC50 [4]: > 11 nM; EC50 [7]: > 11 nM; EC50 [8]: > 11 nM; CC50 [9]: > 11 nM; CC50 [12]: > 11 nM; CC50 [13]: > 11 nM; CC50 [15]: > 11 nM; CC50 [17]: > 11 nM; EC50 [19]: > 11 nM; CC50 [24]: > 11 nM; CC50 [25]: > 11 nM; CC50 [26]: > 11 nM; MIC [29]: 0.09 µM (≈ 0.0752 µg/mL); EC50 [30]: > 11 nM; CC50 [34]: > 11 nM; EC50 [38]: > 11 nM; EC50 [39]: > 11 nM
2 | O=c1[nH]c(=O)n([C@H]2C[C@H](O)[C@@H](CO)O2)cc1/C=C/Br [BRIVUDINE] | – | – | > 250000 nM | – | – | – | – | > 250000 nM | – | – | – | > 250000 nM | > 250000 nM | – | – | > 250000 nM | – | – | – | > 250000 nM | –
3 | CCCCCCCCCC(=O)Oc1ccc(/C=C/C(=O)CC(=O)/C=C/c2ccc(OC(=O)CCCCCCCCC)c(OC)c2)cc1OC | > 147 nM | > 147 nM | > 147 nM | 147 nM | > 147 nM | 79 nM | > 79 nM | – | 81 nM | > 147 nM | > 81 nM | – | – | > 147 nM | > 147 nM | – | > 147 nM | > 147 nM | > 29 nM | – | EC50 [38]: > 147 nM
4 | COc1cc(/C=C/C(=O)CC(=O)/C=C/c2ccc(OC(=O)CCC(NC(=O)c3ccc(NCc4cnc5nc(N)[nH]c(=O)c5n4)cc3)C(=O)O)c(OC)c2)ccc1OC(=O)CCC(NC(=O)c1ccc(NCc2cnc3nc(N)[nH]c(=O)c3n2)cc1)C(=O)O (stereo not given) | > 82 nM | > 82 nM | > 82 nM | > 82 nM | > 82 nM | 46 nM | > 46 nM | > 82 nM | 36 nM | > 82 nM | > 36 nM | > 82 nM | > 82 nM | > 82 nM | > 82 nM | > 82 nM | > 82 nM | > 82 nM | > 30 nM | > 82 nM | MIC [40]: 0.27 µM (≈ 0.328 µg/mL); CC50 [2]: 82 nM; MIC [41]: 0.27 µM (≈ 0.328 µg/mL); CC50 [3]: > 82 nM; CC50 [4]: 11 nM; EC50 [7]: > 82 nM; EC50 [8]: > 82 nM; CC50 [9]: > 82 nM; CC50 [13]: > 82 nM; CC50 [15]: > 82 nM; EC50 [19]: > 82 nM; MIC [42]: 0.27 µM (≈ 0.328 µg/mL); CC50 [24]: > 82 nM; CC50 [25]: > 82 nM; MIC [29]: 0.54 µM (≈ 0.656 µg/mL); EC50 [30]: > 30 nM; CC50 [34]: > 82 nM; EC50 [38]: > 82 nM; EC50 [39]: > 82 nM
